Calls of active or inactive are those of the source. The calls are words filed in the database; no cut-off is given here.
Columns and labels:
Leishmania amazonensis [1] = experiment: Antileishmanial activity against Leishmania amazonensis infected in CBA/J mouse assessed as reduction of foot-pad thickness at 100 mg/kg/day, sc administered 4 weeks after infection 5 dose in a week for 4 weeks measured after 12 weeks; format: functional, organism-based
How it was run: (§1)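 Sc dosing started day 27 post-infection, 5 doses/week for 4 weeks. Controls got DMSO/PBS vehicle. Footpad swelling was followed to week 12 and recorded as infected-footpad thickness. Groups were seven mice, reported as mean with standard errors.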

Leishmania amazonensis [2] = experiment: Antileishmanial activity against Leishmania amazonensis infected in CBA/J mouse assessed as reduction of lesion size at 100 mg/kg/day, sc administered 4 weeks after infection 5 dose in a week for 4 weeks measured after 12 weeks; format: functional, organism-based; how it was run: as §1
Leishmania amazonensis [3] = experiment: Antileishmanial activity against Leishmania amazonensis infected in CBA/J mouse assessed as reduction of parasite loads in popliteal lymph nodes at 100 mg/kg/day, sc administered 4 weeks after infection 5 dose in a week for 4 weeks measured after 12 weeks; format: functional, organism-based; details: Popliteal lymph node
How it was run: (§2)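 Mice were killed at week 12, 4 weeks after treatment ended. Popliteal lymph nodes and spleens were removed aseptically, weighed and homogenized in Schneider's medium + 10% fetal calf serum. Eight serial 1:10 dilutions were plated in triplicate and incubated at 26°C. Titer was the last dilution with ≥1 parasite by microscopy. Groups were seven mice.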

Leishmania amazonensis [4] = experiment: Antileishmanial activity against Leishmania amazonensis infected in CBA/J mouse assessed as reduction of parasite loads in spleen at 100 mg/kg/day, sc administered 4 weeks after infection 5 dose in a week for 4 weeks measured after 12 weeks; format: functional, organism-based; how it was run: as §2
Leishmania amazonensis [5] = experiment: Antileishmanial activity against Leishmania amazonensis infected in macrophages assessed as nitric oxide release; format: functional, organism-based
Leishmania amazonensis [6] = experiment: Antileishmanial activity against Leishmania amazonensis infected in CBA/J mouse assessed as reduction of lesion size at 24 mg/kg/day, sc administered 4 weeks after infection 5 dose in a week for 4 weeks measured after 12 weeks; format: functional, organism-based
How it was run: (§3)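 Infected footpad thickness measured as lesion size, followed to week 12 postinfection. Subcutaneous dosing in DMSO/PBS vehicle began 27 days after infection, 5 doses a week for 4 weeks; controls received vehicle alone. Groups of seven mice, mean ± SEM.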

Leishmania amazonensis [7] = experiment: Antileishmanial activity against Leishmania amazonensis infected in CBA/J mouse assessed as reduction of foot-pad thickness at 24 mg/kg/day, sc administered 4 weeks after infection 5 dose in a week for 4 weeks measured after 12 weeks; format: functional, organism-based; how it was run: as §3
Mus musculus [8] = experiment: Toxicity in CBA/J mouse assessed as change in white blood cell count at 24 mg/kg/day, sc administered 5 doses a week for 4 weeks (reference value: 14 x 10^3 ul); format: organism-based; set-up: route subcutaneous; details: in vivo, 672 h
How it was run: (§4)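 Uninfected mice dosed subcutaneously in DMSO/PBS, 5 doses/week; tail blood taken at week 4 of treatment. Total leukocytes counted in Neubauer chamber; lymphocyte, monocyte and neutrophil values given as percentages.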

Mus musculus [9] = experiment: Toxicity in CBA/J mouse assessed as change in lymphocytes count at 24 mg/kg/day, sc administered 5 doses a week for 4 weeks (reference value: 75%); format: organism-based; set-up: route subcutaneous; details: in vivo, 672 h; how it was run: as §4
Mus musculus [10] = experiment: Toxicity in CBA/J mouse assessed as change in monocytes count at 24 mg/kg/day, sc administered 5 doses a week for 4 weeks (reference value: 5%); format: organism-based; set-up: route subcutaneous; details: in vivo, 672 h; how it was run: as §4
Mus musculus [11] = experiment: Toxicity in CBA/J mouse assessed as change in neutrophils count at 24 mg/kg/day, sc administered 5 doses a week for 4 weeks (reference value: 19%); format: organism-based; set-up: route subcutaneous; details: in vivo, 672 h; how it was run: as §4
Mus musculus [12] = experiment: Toxicity in CBA/J mouse assessed as change in aspartate aminotransferase level at 24 mg/kg/day, sc administered 5 doses a week for 4 weeks (reference value: 51 +/- 6.8 U/ml); format: organism-based; set-up: route subcutaneous; details: in vivo, 672 h
Mus musculus [13] = experiment: Toxicity in CBA/J mouse assessed as change in alanine aminotransferase level at 24 mg/kg/day, sc administered 5 doses a week for 4 weeks (reference value: 52 +/- 6.2 U/ml); format: organism-based; set-up: route subcutaneous; details: in vivo, 672 h
Mus musculus [14] = experiment: Toxicity in CBA/J mouse assessed as change in body weight at 24 mg/kg/day, sc administered 5 doses a week for 4 weeks (reference value: 25 g); format: organism-based; set-up: route subcutaneous; details: in vivo, 672 h
Leishmania amazonensis [15] = experiment: Antileishmanial activity against Leishmania amazonensis infected in CBA/J mouse assessed as reduction of parasite loads in popliteal lymph nodes at 24 mg/kg/day, sc administered 4 weeks after infection 5 dose in a week for 4 weeks measured after 12 weeks; format: functional, organism-based; details: Popliteal lymph node
How it was run: (§5)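 Week 12 postinfection (4 weeks after last dose): popliteal lymph nodes and spleens removed aseptically, weighed, homogenized in Schneider's medium + 10% FCS; eight 1:10 serial dilutions in triplicate, incubated at 26°C, read by inverted microscope; titer = last dilution with at least one parasite. Seven animals; subcutaneous dosing in DMSO/PBS, 5 doses/week for 4 weeks.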

Leishmania amazonensis [16] = experiment: Antileishmanial activity against Leishmania amazonensis infected in CBA/J mouse assessed as reduction of parasite loads in spleen at 24 mg/kg/day, sc administered 4 weeks after infection 5 dose in a week for 4 weeks measured after 12 weeks; format: functional, organism-based; how it was run: as §5
Leishmania amazonensis [17] = experiment: Antileishmanial activity against Leishmania amazonensis infected in CBA/J mouse assessed as reduction of foot-pad thickness at 22 mg/kg/day, sc administered 4 weeks after infection 5 dose in a week for 4 weeks measured after 12 weeks; format: functional, organism-based; how it was run: as §3
Mus musculus [18] = experiment: Toxicity in CBA/J mouse assessed as change in white blood cell count at 22 mg/kg/day, sc administered 5 doses a week for 4 weeks (reference value: 14 x 10^3 ul); format: organism-based; set-up: route subcutaneous; details: in vivo, 672 h; how it was run: as §4
Mus musculus [19] = experiment: Toxicity in CBA/J mouse assessed as change in lymphocytes count at 22 mg/kg/day, sc administered 5 doses a week for 4 weeks (reference value: 75%); format: organism-based; set-up: route subcutaneous; details: in vivo, 672 h; how it was run: as §4
Mus musculus [20] = experiment: Toxicity in CBA/J mouse assessed as change in monocytes count at 22 mg/kg/day, sc administered 5 doses a week for 4 weeks (reference value: 5%); format: organism-based; set-up: route subcutaneous; details: in vivo, 672 h; how it was run: as §4
Mus musculus [21] = experiment: Toxicity in CBA/J mouse assessed as change in neutrophils count at 22 mg/kg/day, sc administered 5 doses a week for 4 weeks (reference value: 19%); format: organism-based; set-up: route subcutaneous; details: in vivo, 672 h; how it was run: as §4
Mus musculus [22] = experiment: Toxicity in CBA/J mouse assessed as change in aspartate aminotransferase level at 22 mg/kg/day, sc administered 5 doses a week for 4 weeks (reference value: 51 +/- 6.8 U/ml); format: organism-based; set-up: route subcutaneous; details: in vivo, 672 h
Mus musculus [23] = experiment: Toxicity in CBA/J mouse assessed as change in alanine aminotransferase level at 22 mg/kg/day, sc administered 5 doses a week for 4 weeks (reference value: 52 +/- 6.2 U/ml); format: organism-based; set-up: route subcutaneous; details: in vivo, 672 h
Mus musculus [24] = experiment: Toxicity in CBA/J mouse assessed as change in body weight at 22 mg/kg/day, sc administered 5 doses a week for 4 weeks (reference value: 25 g); format: organism-based; set-up: route subcutaneous; details: in vivo, 672 h
Leishmania amazonensis [25] = experiment: Antileishmanial activity against Leishmania amazonensis infected in CBA/J mouse assessed as reduction of parasite loads in popliteal lymph nodes at 22 mg/kg/day, sc administered 4 weeks after infection 5 dose in a week for 4 weeks measured after 12 weeks; format: functional, organism-based; details: Popliteal lymph node; how it was run: as §5
Leishmania amazonensis [26] = experiment: Antileishmanial activity against Leishmania amazonensis infected in CBA/J mouse assessed as reduction of parasite loads in spleen at 22 mg/kg/day, sc administered 4 weeks after infection 5 dose in a week for 4 weeks measured after 12 weeks; format: functional, organism-based; how it was run: as §5
Leishmania amazonensis [27] = experiment: Antileishmanial activity against Leishmania amazonensis infected in CBA/J mouse assessed as increase of nitric oxide production in lymph node cells at 22 mg/kg/day, sc administered 4 weeks after infection 5 dose in a week for 4 weeks measured after 12 weeks; format: functional, organism-based

MEGLUMINE ANTIMONATE
Activity (Leishmania amazonensis [1]): Active
Activity (Leishmania amazonensis [2]): inactive
Activity (Leishmania amazonensis [3]): Active
Activity (Leishmania amazonensis [4]): Active

C(=C\c1sc(Nc2ccccc2)n[n+]1-c1ccccc1)/c1ccccc1.[Cl-]
Activity (Leishmania amazonensis [5]): Active
Activity (Leishmania amazonensis [6]): inactive
Activity (Leishmania amazonensis [7]): Active
Activity (Mus musculus [8]): 12 ×10³ /uL
Activity (Mus musculus [9]): 70%
Activity (Mus musculus [10]): 5%
Activity (Mus musculus [11]): 24%
Activity (Mus musculus [12]): 48 U/ml
Activity (Mus musculus [13]): 58 U/ml
Activity (Mus musculus [14]): 26 g
Activity (Leishmania amazonensis [15]): Active
Activity (Leishmania amazonensis [16]): Active

COc1ccc(/C=C/c2sc(Nc3ccccc3)n[n+]2-c2ccccc2)cc1.[Cl-]
Activity (Leishmania amazonensis [5]): Active
Activity (Leishmania amazonensis [17]): Active
Activity (Mus musculus [18]): 12 ×10³ /uL
Activity (Mus musculus [19]): 69%
Activity (Mus musculus [20]): 5%
Activity (Mus musculus [21]): 25%
Activity (Mus musculus [22]): 53 U/ml
Activity (Mus musculus [23]): 57 U/ml
Activity (Mus musculus [24]): 27 g
Activity (Leishmania amazonensis [25]): Active
Activity (Leishmania amazonensis [26]): Active
Activity (Leishmania amazonensis [27]): Active

Source: ChEMBL document CHEMBL1629596, “Antileishmanial activity of 1,3,4-thiadiazolium-2-aminide in mice infected with Leishmania amazonensis” (Antimicrob Agents Chemother, 2009)
